Experimental data published in ChEMBL document CHEMBL3870334, “Synthesis, anticancer, and docking studies of salicyl-hydrazone analogues: A novel series of small potent tropomyosin receptor kinase A inhibitors” (Bioorg Med Chem, 2017).

Experiments:
[1] = Cytotoxicity against human HCT15 cells assessed as reduction in cell proliferation measured after 48 hrs by SRB assay; assay type: functional, cell-based; settings: HCT-15, 48 h
Procedure, shortened: (§1)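 SRB assay of net cell proliferation after continuous 48 h exposure to test compound. Inhibition is expressed as a percentage of non-treated controls. Samples were run in triplicate, and the mean IC50 (concentration giving 50% inhibition of proliferation) was calculated. Doxorubicin served as positive control.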

[2] = Cytotoxicity against human MIAPaCa2 cells assessed as reduction in cell proliferation measured after 48 hrs by SRB assay; assay type: functional, cell-based; settings: MIA PaCa-2, 48 h; procedure, shortened: as §1
[3] = Cytotoxicity against human A549 cells assessed as reduction in cell proliferation measured after 48 hrs by SRB assay; assay type: functional, cell-based; settings: A549, 48 h; procedure, shortened: as §1
[4] = molecular target: T1, High affinity nerve growth factor receptor (Homo sapiens, UniProt P04629); experiment: Inhibition of human N- terminal GST-tagged TrkA cytoplasmic domain (436 to 790 residues) expressed in baculovirus infected sf21 cells at 1 uM using biotinylated peptide substrate incubated for 15 mins followed by addition of ATP measured after 30 mins by TR-FRET assay relative to control
Target sequence in this assay (P04629 33-796 limits assumed): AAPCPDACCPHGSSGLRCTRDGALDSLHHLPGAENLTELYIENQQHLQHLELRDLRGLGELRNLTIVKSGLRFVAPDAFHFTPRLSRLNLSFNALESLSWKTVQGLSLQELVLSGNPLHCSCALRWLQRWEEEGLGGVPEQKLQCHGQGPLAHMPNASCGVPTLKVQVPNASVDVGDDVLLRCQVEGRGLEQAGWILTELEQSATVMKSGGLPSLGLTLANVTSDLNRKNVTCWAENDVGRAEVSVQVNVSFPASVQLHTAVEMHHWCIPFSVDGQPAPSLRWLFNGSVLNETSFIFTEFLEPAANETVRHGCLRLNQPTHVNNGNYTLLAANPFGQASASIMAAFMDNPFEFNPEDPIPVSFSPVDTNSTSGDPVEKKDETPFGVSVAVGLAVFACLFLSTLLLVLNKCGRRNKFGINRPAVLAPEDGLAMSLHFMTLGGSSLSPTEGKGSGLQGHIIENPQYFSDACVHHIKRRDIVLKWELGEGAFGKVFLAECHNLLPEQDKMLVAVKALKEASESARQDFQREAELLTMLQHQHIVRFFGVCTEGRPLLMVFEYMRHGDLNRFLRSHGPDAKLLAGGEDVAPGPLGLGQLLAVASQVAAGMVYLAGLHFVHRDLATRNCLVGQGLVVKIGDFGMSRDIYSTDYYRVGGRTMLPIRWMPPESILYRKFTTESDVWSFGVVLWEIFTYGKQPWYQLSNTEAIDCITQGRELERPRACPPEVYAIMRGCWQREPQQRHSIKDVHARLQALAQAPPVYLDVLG

[5] = Cytotoxicity against human SKOV3 cells assessed as reduction in cell proliferation measured after 48 hrs by SRB assay; assay type: functional, cell-based; settings: SK-OV-3, 48 h; procedure, shortened: as §1
[6] = Cytotoxicity against human SK-MEL-2 cells assessed as reduction in cell proliferation measured after 48 hrs by SRB assay; assay type: functional, cell-based; settings: SK-MEL-2, 48 h; procedure, shortened: as §1
[7] = molecular target: T1, High affinity nerve growth factor receptor; experiment: Inhibition of TrkA (unknown origin)
Procedure, shortened: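 Purified TrkA, biotinylated substrate peptide and inhibitor were preincubated 15 min at 25°C, then 100 µM ATP was added. After 30 min, Eu-cryptate anti-phosphotyrosine antibody (1 µM) and streptavidin-XL665 (125 nM) were added for 1 h. HTRF read at 320 nm excitation, 620/665 nm emission ratio. IC50 from % inhibition across 12 serial dilutions (0.03~10000 nM).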
Target sequence in this assay (P04629 whole entry, the tested form may be a part): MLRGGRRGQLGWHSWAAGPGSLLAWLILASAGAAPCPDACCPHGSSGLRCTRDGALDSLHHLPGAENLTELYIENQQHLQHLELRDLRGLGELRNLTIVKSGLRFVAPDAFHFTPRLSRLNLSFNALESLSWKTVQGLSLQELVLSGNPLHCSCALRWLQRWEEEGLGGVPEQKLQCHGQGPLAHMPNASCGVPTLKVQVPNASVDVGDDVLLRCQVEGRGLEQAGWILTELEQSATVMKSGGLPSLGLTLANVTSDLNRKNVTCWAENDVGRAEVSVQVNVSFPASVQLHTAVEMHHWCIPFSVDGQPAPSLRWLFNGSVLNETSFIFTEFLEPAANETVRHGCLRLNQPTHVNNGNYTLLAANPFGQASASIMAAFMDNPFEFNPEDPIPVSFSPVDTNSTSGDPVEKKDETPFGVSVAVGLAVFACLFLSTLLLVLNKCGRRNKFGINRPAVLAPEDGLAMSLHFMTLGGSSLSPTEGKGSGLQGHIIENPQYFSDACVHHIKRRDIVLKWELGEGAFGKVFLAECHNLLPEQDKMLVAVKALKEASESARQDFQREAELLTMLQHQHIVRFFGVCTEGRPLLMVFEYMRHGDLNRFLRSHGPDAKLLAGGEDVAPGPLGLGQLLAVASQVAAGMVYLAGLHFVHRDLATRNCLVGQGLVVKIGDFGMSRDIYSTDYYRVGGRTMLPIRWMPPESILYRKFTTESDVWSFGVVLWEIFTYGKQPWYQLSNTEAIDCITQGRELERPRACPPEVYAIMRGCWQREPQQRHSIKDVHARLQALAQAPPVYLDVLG

[8] = molecular target: T1, High affinity nerve growth factor receptor; experiment: Inhibition of human N- terminal GST-tagged TrkA cytoplasmic domain (436 to 790 residues) expressed in baculovirus infected sf21 cells using biotinylated peptide substrate incubated for 15 mins followed by addition of ATP measured after 30 mins by TR-FRET assay
Target sequence in this assay (P04629 whole entry, the tested form may be a part): as above

[9] = molecular target: T1, High affinity nerve growth factor receptor; experiment: Inhibition of TrkA (unknown origin) by ELISA
Target sequence in this assay (P04629 whole entry, the tested form may be a part): as above

[10] = molecular target: T1, High affinity nerve growth factor receptor; experiment: Inhibition of human TrkA expressed in human U2OS cells assessed as inhibition of NGF-induced response measured after 1 hr by beta-galactosidase assay; assay type: cell-based
Target sequence in this assay (P04629 whole entry, the tested form may be a part): as above

inhibition [4] | IC50 [7] | IC50 [8] | IC50 [9] | IC50 [10] | Structure (SMILES) | IC50 [1] | IC50 [2] | IC50 [3] | IC50 [5] | IC50 [6]
20.6% |  |  |  |  | O=C(N/N=C/c1ccc(O)cc1)c1ccccc1O | 8.6 µM | 1.18 µM | 2.86 µM | 9.1 µM | 5.46 µM
6.92% |  |  |  |  | O=C(N/N=C/c1ccc(Cl)cc1)c1ccccc1O | 20.9 µM | 7.19 µM | 22.2 µM | 9.83 µM | 14.3 µM
 | 0.303 µM |  |  |  | Oc1ccc(Nc2nc(-c3ccccc3O)nc3ccccc23)cc1 |  |  |  |  | 
 |  |  |  |  | COc1cccc2c1C(=O)c1c(O)c3c(c(O)c1C2=O)C[C@@](O)(C(=O)CO)C[C@@H]3O[C@H]1C[C@H](N)[C@H](O)[C@H](C)O1 [DOXORUBICIN] | 0.872 µM | 0.049 µM | 0.021 µM | 0.074 µM | 0.001 µM
92.9% |  | 2.54 µM |  |  | O=C(N/N=C/c1ccc(O)c(O)c1)c1ccccc1O | 10 µM | 4.74 µM | 3.15 µM | 9.14 µM | 8.86 µM
 | 0.027 µM |  |  |  | COc1ccccc1/C=C/C(=O)Nc1nc(N)n(-c2ccccc2)n1 |  |  |  |  | 
90.9% |  | 0.38 µM |  |  | O=C(N/N=C/c1ccc(O)c(O)c1O)c1ccccc1O | 3.71 µM | 2.21 µM | 7.16 µM | 1.96 µM | 1.84 µM
 |  |  |  |  | CN(C)c1ccc(/C=N/NC(=O)c2ccccc2O)cc1 | 38.4 µM | 20.7 µM | 21.5 µM | 18.5 µM | 19.3 µM
 | 0.02 µM |  |  |  | Nc1ccc(Cc2cccc(NC(=O)N3CCN(c4ccccc4)C3=O)c2)cn1 |  |  |  |  | 
92.4% |  | 0.232 µM |  |  | O=C(N/N=C/c1ccc(O)cc1O)c1ccccc1O | 0.89 µM | 0.48 µM | 2.46 µM | 0.87 µM | 1.43 µM
 |  |  |  |  | O=C(N/N=C/c1ccccc1[N+](=O)[O-])c1ccccc1O | 34.6 µM | 14 µM | 23.2 µM | 19.6 µM | 19.4 µM
 |  |  | 0.002 µM |  | CC1(C)C[C@H](c2cc(F)ccc2F)N(c2ccn3ncc(NC(=O)c4cnccn4)c3n2)C1 |  |  |  |  | 
7.61% |  |  |  |  | COc1ccc(/C=N/NC(=O)c2ccccc2O)c(OC)c1 | 25.7 µM | 11.3 µM | 31.3 µM | 14.5 µM | 19.6 µM
 |  |  |  |  | COc1ccc(/C=N/NC(=O)c2ccccc2O)cc1 | 28.1 µM | 8.64 µM | 12.9 µM | 14.4 µM | 15.2 µM
 |  |  |  | 0.013 µM | CCc1ncc(C(=O)C2CC([C@@H](C)CO)c3ncncc32)cc1NC(=O)Cc1ccc(C(F)(F)F)cc1 (some centres not stated) |  |  |  |  | 
 |  |  |  |  | O=C(N/N=C/c1ccc([N+](=O)[O-])cc1)c1ccccc1O | 22.7 µM | 6.73 µM | 8.72 µM | 8.8 µM | 9.34 µM
3.7% |  |  |  |  | Cc1ccc(/C=N/NC(=O)c2ccccc2O)cc1 | 26.9 µM | 4.45 µM | 6.74 µM | 9.81 µM | 13.1 µM
> 99% |  |  |  |  | Cn1cc(/C=C2\C(=O)Nc3cccnc32)c2ccccc21 |  |  |  |  | 
 |  |  |  | 0.048 µM | COc1ncc(C(=O)C2CC(C(C)C)c3ncncc32)cc1NC(=O)Nc1cc(Cl)cc(Cl)c1 (configuration not stated) |  |  |  |  | 
 |  |  |  |  | O=C(N/N=C/c1ccccc1)c1ccccc1O | 21.3 µM | 2.46 µM | 2.78 µM | 5.94 µM | 9.77 µM
